Four compounds from ChEMBL document CHEMBL4184131, “Cyclotheonellazoles A-C, Potent Protease Inhibitors from the Marine Sponge Theonella aff. swinhoei” (J Nat Prod, 2017) can be followed below.

A short description of assay [1]: Inhibition of chymotrypsin (unknown origin) incubated for 30 mins using Suc-Gly-Gly-phenylalanine-p-nitroanilide substrate by spectrophotometry. The arrangement: species or system Homo sapiens. In short, it runs like this:
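In Tris buffer (0.6 g Tris HCl/100 mL, pH 7.5), enzyme and Suc-Gly-Gly-Phe-p-nitroanilide substrate each dissolved in buffer at 1 mg/mL. Enzyme and sample preincubated 5 min at 37 °C, then substrate added. Absorbance at 405 nm read kinetically over 30 min. Samples from 1 mg/mL DMSO stock serially diluted; IC50 fitted by four-parameter logistic model.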

Assay [2] concerns Plasmodium falciparum. The experiment in a line: Antiplasmodial activity against Plasmodium falciparum assessed as inhibition of parasite growth incubated for 48 hrs by colorimetry based p-LDH assay. The assay is classed as functional, organism-based.
The nature of assay [3]: Inhibition of elastase (unknown origin) incubated for 20 mins using N-Suc-Ala-Ala-Ala-p-nitroanilide substrate by spectrophotometry. On the set-up: species or system Homo sapiens. In short, it runs like this:
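Tris buffer (2.422 g Tris HCl/100 mL, pH 8.0). Enzyme stock 75 mg/mL and N-Suc-Ala-Ala-Ala-p-nitroanilide stock 0.9 mg/mL, both in buffer. Enzyme with sample preincubated 20 min at 30 °C before substrate addition. Absorbance at 405 nm followed kinetically over 20 min. Serial dilutions from 1 mg/mL DMSO stock; IC50 from four-parameter logistic fit.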

For assay [4], the system named is Plasmodium falciparum. Description: Antiplasmodial activity against Plasmodium falciparum. The format is functional, organism-based.

What is called IC50 is the concentration that inhibits the measured activity by half.

In brackets after ≈: the same amount, converted by molar mass. Starred links: 1 amine or outer side, 2 acyl side, 3 side chain; linkers in the order of their positions; H or OH if unused. Positions of bridges follow the written chain, without caps; N, C: chain ends. Non-standard residues stand in square brackets, D forms with d. Residues, ends and D or L forms follow the SMILES beside them. *: point of attachment. X2 = O=C(/C=C/c1csc([C@H](Cc2ccc(O)cc2)N[*:1])n1)[*:2]; X1 = CC[C@H](C)[C@H](N[*:1])C(=O)C(=O)[*:2]; Benzoyl(4-OH) = O=C(c1ccc(O)cc1)*; Cya = N[C@@H](CS(=O)(=O)O)C(=O)O; Nva = CCC[C@H](N)C(=O)O; Abu = CC[C@H](N)C(=O)O; Dap = NC[C@H](N)C(=O)O

As to `CCC[C@@H]1NC(=O)[C@@H](NC(=O)[C@H](C)NC(=O)CNC(=O)c2ccc(O)cc2)CNC(=O)[C@H](CS(=O)(=O)[O-])NC(=O)/C=C/c2csc(n2)[C@H](Cc2ccc(O)cc2)NC(=O)C(=O)[C@H]([C@@H](C)CC)NC1=O.[Na+]` ({Benzoyl(4-OH)}-GA[Dap][Nva][X1][X2][Cya]; lactam 3-C), the IC50 in assay [1] is 0.62 nM; in the assay with Plasmodium falciparum [2], > 20 µg/mL; in assay [3], 0.034 nM.
On the same counts, the results for `CC[C@H](C)[C@@H]1NC(=O)[C@H](CC(C)C)NC(=O)[C@@H](NC(=O)[C@H](C)NC(=O)CNC(=O)c2ccc(O)cc2)CNC(=O)[C@H](CS(=O)(=O)[O-])NC(=O)/C=C/c2csc(n2)[C@H](Cc2ccc(O)cc2)NC(=O)C1=O.[Na+]` ({Benzoyl(4-OH)}-GA[Dap]L[X1][X2][Cya]; lactam 3-C) are 2.8 nM, > 20 µg/mL and 0.1 nM.
`CO[C@H]1C[C@H](CC[C@H](C)[C@H](O)[C@H](C)[C@H]2OC(=O)/C=C/C(C)=C/C[C@H](O)C[C@@H]3C=CC[C@@H](C[C@H](OC)[C@@H](C)[C@@H](O)C[C@@H](O)[C@H](C)[C@@H]([C@@H](C)[C@@H](O)[C@@H](C)CC[C@H]4C[C@H](OC)C[C@H](C)O4)OC(=O)/C=C/C(C)=C/C[C@H](O)C[C@@H]4C=CC[C@@H](C[C@H](OC)[C@@H](C)[C@@H](O)C[C@@H](O)[C@@H]2C)O4)O3)O[C@@H](C)C1` [Swinholide A]: half-maximal inhibition in the assay on Plasmodium falciparum [4] (IC50) required 4.75 µg/mL (≈ 3.42 µM).
On to `CC[C@@H]1NC(=O)[C@@H](NC(=O)[C@H](C)NC(=O)CNC(=O)c2ccc(O)cc2)CNC(=O)[C@H](CS(=O)(=O)[O-])NC(=O)/C=C/c2csc(n2)[C@H](Cc2ccc(O)cc2)NC(=O)C(=O)[C@H]([C@@H](C)CC)NC1=O.[Na+]` ({Benzoyl(4-OH)}-GA[Dap][Abu][X1][X2][Cya]; lactam 3-C), for which the values for the half-inhibitory concentration (IC50) (in assay [1]; with Plasmodium falciparum [2]; in assay [3]) were 2.3 nM, > 20 µg/mL and 0.099 nM, respectively.
